# Experimental data reported in ChEMBL document CHEMBL4765256, “Structural features and functional activities of benzimidazoles as NOD2 antagonists” (Eur J Med Chem, 2020).
# Calls of active or inactive are those of the source. No cut-off for these calls is given here.
# How the values were obtained:
# [1] = tested on: HEK293; test: Cytotoxicity against human HEK293 cells expressing human NOD1 assessed as reduction in metabolic activity at 20 uM incubated for 18 hrs by MTS assay; format: ADME, cell-based; conditions: hek293, 18 h
# In short: (§1)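 HEK-Blue NOD1 or NOD2 cells seeded at 1 × 10^4 cells/well in triplicate. Treated 18 h with 20 µM compound or 0.1% DMSO vehicle. Metabolic activity read by MTS (CellTiter 96 AQueous One) and expressed relative to vehicle control. Mean ± SD of three biological replicates.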
# [2] = tested on: HEK293; test: Cytotoxicity against human HEK293 cells expressing human NOD2 assessed as reduction in metabolic activity at 20 uM incubated for 18 hrs by MTS assay; format: ADME, cell-based; conditions: hek293, 18 h; in short: as §1
# [3] = target: T1, Nucleotide-binding oligomerization domain-containing protein 1 (Homo sapiens) (UniProt Q9Y239); test: Antagonist activity at human NOD1 expressed in HEK293 cells assessed as reduction in C12-iE-DAP-induced NF-kappaB activation at 10 uM preincubated for 1 hr followed by C12-iE-DAP stimulation and measured after 18 hrs by SEAP reporter gene based spectrophotometric analysis; format: cell-based; conditions: time 19.0 hrs
# T1 sequence (whole entry): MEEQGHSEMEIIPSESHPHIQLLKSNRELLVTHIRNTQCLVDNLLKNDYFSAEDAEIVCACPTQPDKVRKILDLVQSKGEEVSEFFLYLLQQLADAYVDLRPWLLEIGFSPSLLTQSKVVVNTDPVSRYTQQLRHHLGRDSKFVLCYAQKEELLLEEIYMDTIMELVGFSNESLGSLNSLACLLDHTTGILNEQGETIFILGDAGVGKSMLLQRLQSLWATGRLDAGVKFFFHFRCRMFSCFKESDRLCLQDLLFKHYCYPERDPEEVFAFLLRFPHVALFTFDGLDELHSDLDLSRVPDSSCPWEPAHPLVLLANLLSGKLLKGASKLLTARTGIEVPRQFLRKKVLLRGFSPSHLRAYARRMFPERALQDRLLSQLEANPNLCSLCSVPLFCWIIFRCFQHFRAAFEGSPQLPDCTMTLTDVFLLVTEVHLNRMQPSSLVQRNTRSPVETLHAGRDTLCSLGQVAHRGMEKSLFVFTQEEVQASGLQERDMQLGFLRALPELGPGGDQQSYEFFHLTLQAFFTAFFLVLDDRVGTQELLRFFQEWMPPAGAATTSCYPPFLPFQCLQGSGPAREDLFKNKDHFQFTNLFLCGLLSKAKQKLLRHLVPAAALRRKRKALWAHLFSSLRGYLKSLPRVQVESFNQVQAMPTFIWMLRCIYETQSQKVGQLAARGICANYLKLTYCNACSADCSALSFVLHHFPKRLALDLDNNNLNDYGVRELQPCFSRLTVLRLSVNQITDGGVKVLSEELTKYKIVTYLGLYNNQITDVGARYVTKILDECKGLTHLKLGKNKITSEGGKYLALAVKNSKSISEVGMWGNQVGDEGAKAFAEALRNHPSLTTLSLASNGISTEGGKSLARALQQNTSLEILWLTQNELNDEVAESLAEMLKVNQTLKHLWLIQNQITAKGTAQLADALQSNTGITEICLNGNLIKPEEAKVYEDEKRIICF
# In short: (§2)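 HEK-Blue NOD1 or NOD2 reporter cells (5 × 10^5 cells/mL, passages 7–12) pre-treated 1 h with 10 µM compound. Then 100 nM C12-iE-DAP (NOD1) or 2 µM MDP (NOD2) for 18 h at 37 °C, 5% CO2. Secreted SEAP read at 620 nm. DMSO ≤0.1% vehicle control. Duplicates, three biological replicates.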
# [4] = target: T2, Nucleotide-binding oligomerization domain-containing protein 2 (Homo sapiens, UniProt Q9HC29); test: Antagonist activity at human NOD2 expressed in HEK293 cells assessed as reduction in MDP-induced NF-kappaB activation at 10 uM preincubated for 1 hr followed by MDP stimulation and measured after 18 hrs by SEAP reporter gene based spectrophotometric analysis; format: cell-based; conditions: time 19.0 hrs; in short: as §2
# T2 sequence (Q9HC29 whole entry, the tested form may be a part): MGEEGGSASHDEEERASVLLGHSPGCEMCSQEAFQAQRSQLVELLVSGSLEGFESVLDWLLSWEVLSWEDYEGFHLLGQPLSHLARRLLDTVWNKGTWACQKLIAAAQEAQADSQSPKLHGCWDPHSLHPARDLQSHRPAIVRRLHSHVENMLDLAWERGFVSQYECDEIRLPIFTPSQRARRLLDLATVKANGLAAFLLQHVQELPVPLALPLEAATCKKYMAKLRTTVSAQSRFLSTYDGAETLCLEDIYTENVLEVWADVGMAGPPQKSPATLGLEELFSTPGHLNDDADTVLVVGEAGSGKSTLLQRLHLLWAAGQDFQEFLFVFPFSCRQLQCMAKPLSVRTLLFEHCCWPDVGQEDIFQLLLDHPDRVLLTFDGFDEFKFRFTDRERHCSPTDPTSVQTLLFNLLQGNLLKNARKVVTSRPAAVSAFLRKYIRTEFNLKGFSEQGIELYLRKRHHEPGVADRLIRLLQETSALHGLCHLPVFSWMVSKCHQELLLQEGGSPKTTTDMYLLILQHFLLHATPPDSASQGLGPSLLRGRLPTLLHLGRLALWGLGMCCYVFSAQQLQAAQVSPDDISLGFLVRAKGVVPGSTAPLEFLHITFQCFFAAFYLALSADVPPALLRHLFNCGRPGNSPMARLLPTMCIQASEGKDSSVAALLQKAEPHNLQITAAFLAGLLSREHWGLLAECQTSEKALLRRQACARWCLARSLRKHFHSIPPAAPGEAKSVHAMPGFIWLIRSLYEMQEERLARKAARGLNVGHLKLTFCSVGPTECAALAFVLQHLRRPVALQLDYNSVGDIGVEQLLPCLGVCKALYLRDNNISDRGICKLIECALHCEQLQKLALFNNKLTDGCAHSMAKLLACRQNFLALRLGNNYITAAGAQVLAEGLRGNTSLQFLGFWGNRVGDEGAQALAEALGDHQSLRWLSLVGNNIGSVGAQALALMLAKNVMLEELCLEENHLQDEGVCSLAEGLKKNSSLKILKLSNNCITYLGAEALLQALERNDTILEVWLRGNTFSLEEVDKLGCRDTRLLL
# [5] = target: T3, Nucleotide-binding oligomerization domain-containing protein 1 (Homo sapiens, UniProt Q9Y239); test: Antagonist activity at human NOD1 expressed in HEK293 cells assessed as reduction in C12-iE-DAP-induced NF-kappaB activation preincubated for 1 hr followed by C12-iE-DAP stimulation and measured after 18 hrs by SEAP reporter gene based spectrophotometric analysis; format: cell-based
# T3 sequence (Q9Y239 whole entry): T1 sequence (whole entry)
# [6] = target: T2, Nucleotide-binding oligomerization domain-containing protein 2; test: Antagonist activity at human NOD2 expressed in HEK293 cells assessed as reduction in MDP-induced NF-kappaB activation preincubated for 1 hr followed by MDP stimulation and measured after 18 hrs by SEAP reporter gene based spectrophotometric analysis; format: cell-based
# In short: (§3)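 Dose–response in HEK-Blue NOD2 and NOD1 cells (5 × 10^5 cells/mL): 1 h pre-treatment with 0.3125–20 µM antagonist, then 2 µM MDP or 100 nM C12-iE-DAP respectively, 18 h incubation. SEAP absorbance read at 620 nm. IC50 fitted by non-linear regression. Duplicates, three biological replicates, DMSO ≤0.1%.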
# [7] = tested on: THP-1; test: Antagonist activity at NOD in human THP-1 cells assessed as increase in IL-8 secretion at 20 uM; format: cell-based
# In short: (§4)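 THP-1 cells at 10^6 cells/mL in RPMI 1640 with 10% heat-inactivated FCS, passages 3–12, exposed to 20 µM compound alone (no NOD agonist). IL-8 and TNF-α in cell-free supernatants measured by sandwich ELISA, reported in pg/mL. Detection limits were 15.6 pg/mL for IL-8 and 4 pg/mL for TNF-α. DMSO vehicle control, not above 0.2% final.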
# [8] = tested on: THP-1; test: Antagonist activity at NOD in human THP-1 cells assessed as increase in TNF-alpha secretion at 20 uM; format: cell-based; in short: as §4
# [9] = tested on: THP-1; test: Cytotoxicity against human THP-1 cells assessed as […] dehydrogenase leakage at 20 uM incubated for 18 hrs; format: cell-based; conditions: thp-1, 18 h
# In short: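 THP-1 cells treated 18 h with compound at up to 20 µM. Lactate dehydrogenase released into cell-free supernatant measured with a colorimetric kit, results given as OD.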
# [10] = target: T1, Nucleotide-binding oligomerization domain-containing protein 1 (Homo sapiens); test: Antagonist activity at NOD1 in human THP-1 cells assessed as reduction in C12-iE-DAP-induced IL-8 secretion at 20 uM preincubated for 1 hr followed by C12-iE-DAP stimulation and measured after 20 hrs by ELISA; format: cell-based; conditions: filed as antagonist, time 21.0 hrs
# In short: (§5)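 THP-1 cells at 10^6 cells/mL in 24-well cultures, passages 3–12. Pre-treated 1 h with 20 µM compound, then 10 µM MDP (NOD2) or 10 µM C12-iE-DAP (NOD1) added, 20 h at 37 °C, 5% CO2. Triplicate wells, DMSO ≤0.2% as vehicle control. Supernatant IL-8 by sandwich ELISA, detection limit 15.6 pg/mL. Mean ± SD of duplicates from three independent experiments, Dunnett test.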
# [11] = target: T2, Nucleotide-binding oligomerization domain-containing protein 2; test: Antagonist activity at NOD2 in human THP-1 cells assessed as reduction in MDP-induced IL-8 secretion at 20 uM preincubated for 1 hr followed by MDP stimulation and measured after 20 hrs by ELISA; format: cell-based; conditions: filed as antagonist, time 21.0 hrs; in short: as §5
# [12] = tested on: THP-1; test: Antagonist activity at NOD1/TLR4 in human THP-1 cells assessed as reduction in C12-iE-DAP/LPS-induced TNF-alpha secretion at 20 uM preincubated for 1 hr followed by C12-iE-DAP/LPS stimulation and measured after 20 hrs by ELISA; format: cell-based; conditions: time 21.0 hrs
# In short: (§6)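 Synergy setting in THP-1 cells: 1 h pre-treatment with 20 µM compound, then 10 µM MDP or C12-iE-DAP plus 1 ng/mL E. coli O127:B8 LPS for 20 h. Supernatant TNF-α by sandwich ELISA, detection limit 4 pg/mL. DMSO vehicle ≤0.2%. Duplicates from three independent experiments, mean ± SD, Dunnett test against agonist+LPS-treated cells.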
# [13] = tested on: THP-1; test: Antagonist activity at NOD2/TLR4 in human THP-1 cells assessed as reduction in MDP/LPS-induced TNF-alpha secretion at 20 uM preincubated for 1 hr followed by MDP/LPS stimulation and measured after 20 hrs by ELISA; format: cell-based; conditions: filed as antagonist, time 21.0 hrs; in short: as §6
# [14] = organism: Homo sapiens; test: Selectivity index, ratio of IC50 for antagonist activity at human NOD1 expressed in HEK293 cells assessed as reduction in […] induced NF-kappaB activation preincubated for 1 hr followed by C12-iE-DAP stimulation and measured after 18 hrs by SEAP reporter gene based spectrophotometric analysis to IC50 for antagonist activity at human NOD2 cells expressed in HEK293 cells assessed as reduction in MDP induced NF-kappaB activation preincubated for 1 hr followed by […] stimulation and measured after 18 hrs by SEAP reporter gene based spectrophotometric analysis; format: cell-based; in short: as §3
Activity [3],Activity [4],Structure (SMILES),Activity [1],Activity [2],Activity ([3]; filed as antagonist),Activity ([4]; filed as antagonist),IC50 [5] [µM],IC50 ([6]; read-out: IC50) [µM],further results
–,–,O=C(Cn1c(CCNS(=O)(=O)c2cccnc2)nc2ccccc21)Nc1ccc2c(c1)CCC2,Non-Toxic,Non-Toxic,Active,Active,32,16.4,–
–,–,O=C(Cn1c(CCCNC(=O)c2ccccc2)nc2ccccc21)Nc1ccc2c(c1)CCC2,Non-Toxic,Non-Toxic,Active,Active,17.7,5.7,Activity [7]: inactive; Activity [8]: inactive; Activity [9]: Non-Toxic; Activity [10]: Active; Activity [11]: Active; Activity [12]: inactive; Activity [13]: Active
inactive,inactive,O=C(Cn1c(CCNC(=O)c2cccnc2)nc2ccccc21)Nc1ccc2c(c1)CCC2,Non-Toxic,Non-Toxic,–,–,–,–,IC50 ([6]; hek293): Not Active
inactive,inactive,O=C(Cn1c(CCNC(=O)c2ccncc2)nc2ccccc21)Nc1ccc2c(c1)CCC2,Non-Toxic,Non-Toxic,–,–,–,–,–
–,–,Cc1ccc(S(=O)(=O)n2c(N)nc3ccccc32)cc1,Non-Toxic,Non-Toxic,Active,–,–,–,Activity [10]: Active; Activity ([12]; filed as antagonist): Active
–,–,CN(CCCc1nc2ccccc2n1CC(=O)Nc1ccc2c(c1)CCC2)S(=O)(=O)c1ccccc1,Non-Toxic,Non-Toxic,–,–,1.66,5.08,–
inactive,inactive,Cl.O=C(Cn1c(CCNC(=O)C2CCNCC2)nc2ccccc21)Nc1ccc2c(c1)CCC2,Non-Toxic,Non-Toxic,–,–,–,–,–
–,–,O=C(Cn1c(CCNC(=O)c2ccccc2)nc2ccccc21)Nc1ccc2c(c1)CCC2,Non-Toxic,Non-Toxic,Active,Active,27.6,6.2,Ratio IC50 [14]: 4.5; Activity [11]: Active

Structure (SMILES),Activity [3],Activity [4],Activity [1],Activity [2],Activity ([3]; filed as antagonist),Activity ([4]; filed as antagonist),IC50 [5] [µM],IC50 ([6]; read-out: IC50) [µM],further results
O=C(Cn1c(CCNCc2ccncc2)nc2ccccc21)Nc1ccc2c(c1)CCC2,inactive,inactive,Non-Toxic,Non-Toxic,–,–,27.8,22.9,–
